Data as given in ChEMBL document CHEMBL5380852, “N'-Phenylacetohydrazide Derivatives as Potent Ebola Virus Entry Inhibitors with an Improved Pharmacokinetic Profile” (J Med Chem, 2023).
The source made the active and inactive calls. The rule behind the calls is not given here.

Key:
[1] = AUClast in BALB/c mouse brain at 50 mg/kg, po measured upto 24 hrs by LC-MS/MS method; type: ADME, organism-based; design: dose 50 mg/kg, time < 24 hrs, route po; conditions: in vivo
In short: (§1)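 Male BALB/c mice aged 8–12 weeks (20–35 g) received one dose in a solution of 90% PBS pH 7.4, 5% solutol HS-15 and 5% NMP: 10 mg/kg i.p. or 50 mg/kg p.o. Three mice per time point, sampled up to 24 h. Plasma and brain were taken at each point and assayed by LC–MS/MS. Parameters came from noncompartmental analysis.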

[2] = Selectivity index, ratio of CC50 for human HeLa cells to EC50 for pseudotyped Ebola virus infected in HeLa cells; type: toxicity, cell-based; conditions: read-out: Ratio CC50/EC50
[3] = Selectivity index, ratio of CC50 for african green monkey Vero E6 cells to EC50 for wild type Zaire EBOV mayinga; type: cell-based, Vero C1008; conditions: read-out: Ratio CC50/EC50
[4] = Inhibition of EBOV-GP to human C-terminal Flag tagged NPC1 protein protein interaction at 50 uM by ELISA
In short: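 GP particles were cleaved with thermolysin (250 μg/mL, 1 h, 37 °C; stopped with 1 mM phosphoramidon) and captured on plates by anti-GP mAb KZ52. Purified Flag-tagged human NPC1 domain C (10 μg/mL), expressed in HEK293T, was added with or without compound at 50 μM. Bound protein was detected with anti-Flag-HRP and TMB at 450 nm, n = 3.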

[5] = Tmax in BALB/c mouse plasma at 10 mg/kg, ip measured upto 24 hrs by LC-MS/MS method; type: ADME, organism-based; conditions: in vivo; in short: as §1
[6] = Tmax in BALB/c mouse plasma at 50 mg/kg, po measured upto 24 hrs by LC-MS/MS method; type: ADME, organism-based; conditions: in vivo; in short: as §1
[7] = Tmax in BALB/c mouse brain at 10 mg/kg, ip measured upto 24 hrs by LC-MS/MS method; type: ADME, organism-based; conditions: in vivo; in short: as §1
[8] = Tmax in BALB/c mouse brain at 50 mg/kg, po measured upto 24 hrs by LC-MS/MS method; type: ADME, organism-based; conditions: in vivo; in short: as §1
[9] = Cmax in BALB/c mouse plasma at 50 mg/kg, po measured upto 24 hrs by LC-MS/MS method; type: ADME, organism-based; design: dose 50 mg/kg, time < 24 hrs, route po; conditions: in vivo; in short: as §1
[10] = Cmax in BALB/c mouse brain at 50 mg/kg, po measured upto 24 hrs by LC-MS/MS method; type: ADME, organism-based; design: time < 24 hrs, dose 50 mg/kg, route po; conditions: in vivo; in short: as §1
[11] = AUClast in BALB/c mouse plasma at 10 mg/kg, ip measured upto 24 hrs by LC-MS/MS method; type: ADME, organism-based; design: dose 10 mg/kg, time < 24 hrs, route ip; conditions: in vivo; in short: as §1
[12] = AUClast in BALB/c mouse plasma at 50 mg/kg, po measured upto 24 hrs by LC-MS/MS method; type: ADME, organism-based; design: time < 24 hrs, dose 50 mg/kg, route po; conditions: in vivo; in short: as §1
[13] = AUClast in BALB/c mouse brain at 10 mg/kg, ip measured upto 24 hrs by LC-MS/MS method; type: ADME, organism-based; design: time < 24 hrs, dose 10 mg/kg, route ip; conditions: in vivo; in short: as §1
[14] = Cmax in BALB/c mouse plasma at 10 mg/kg, ip measured upto 24 hrs by LC-MS/MS method; type: ADME, organism-based; design: dose 10 mg/kg, time < 24 hrs, route ip; conditions: in vivo; in short: as §1
[15] = Cmax in BALB/c mouse brain at 10 mg/kg, ip measured upto 24 hrs by LC-MS/MS method; type: ADME, organism-based; design: time < 24 hrs, dose 10 mg/kg, route ip; conditions: in vivo; in short: as §1
Ebolavirus = test: Antiviral activity against pseudotyped Ebola virus infected in HeLa cells preincubated for 1 hr followed by viral infection and measured after 48 hrs by steady-glo luciferase assay; type: functional, organism-based; conditions: Orthoebolavirus
In short: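 HeLa cells (2×10^4/well; DMEM, 10% FBS, 1% L-glutamine, 37 °C, 5% CO2) were pretreated with compound for 1 h at 37 °C, then given 5000 TCID50 of HIV-luciferase lentivirus pseudotyped with EBOV-GP. After 48 h, cells were washed, lysed and luciferase read. Primary screen was at 10 μM final. […] EC50 is the mean of three independent experiments, from normalized dose–response fits with 95% CI.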

[16] = Cytotoxicity against human HeLa cells assessed as reduction in cell viability incubated for 24 hrs by MTS assay; type: toxicity, cell-based
In short: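 HeLa cells (2×10^4/well) were grown in DMEM with 10% FBS and exposed to compound at 0–200 μM for 24 h. Viability was read by MTS reduction at 490 nm, as a percentage of untreated cells, and CC50 was derived.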

SMILES | AUClast [1] [ng·h/mL] | selectivity ratio [2] | selectivity ratio [3] | inhibition [4] | Tmax [5] [min] | Tmax [6] [h] | Tmax [7] [h] | Tmax [8] [h] | Cmax [9] [ng/mL] | Cmax [10] [ng/mL] | AUClast [11] [ng·h/mL] | AUClast [12] [ng·h/mL] | AUClast [13] [ng·h/mL] | Cmax [14] [ng/mL] | Cmax [15] [ng/mL] | EC50 (Ebolavirus) [nM] | CC50 at 24 h [16] [nM]
O=C(CCNCCN1CCN(Cc2ccccc2)CC1)NN(c1ccccc1)c1ccccc1 | 7109.56 | 274 | 13.1 | Active | 4.8 | 0.25 | 8 | 24 | 93.62 | 341.33 | 83.83 | 152.76 | 3886.74 |  |  |  | 
O=C(CCNCCC1CCN(Cc2ccccc2)CC1)NN(c1ccccc1)c1ccccc1 |  | 115 | 31.5 |  | 4.8 | 0.25 | 8 | 4 |  |  | 559.47 |  | 1142.02 | 283.42 | 51.03 |  | 
CN(C)CCOc1ccc(/C(=C(/CCCl)c2ccccc2)c2ccccc2)cc1 [TOREMIFENE] |  |  |  |  |  |  |  |  |  |  |  |  |  |  |  | 70 | > 100000
